Reference: paper PMC12521504 (Communications Biology, 2025)
Like-named read-outs stand apart in the source and are kept apart here.

Legend:
male ICR-CD1 mice [1] = test: Hot plate assay; type: in vivo, mouse; settings: 15 min
In short: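 Male ICR-CD1 mice, 8 weeks old (n = 6–15/group), received compound i.c.v. (10 µl, 100 µg/mouse) under isoflurane, alone or with MERF (50 µg/mouse). Mice were placed on a glass platform preheated to 55 °C. Latency to shake, lick or lift the hind paw, or to jump, was timed at set points, with a 60 s cut-off. Results are %MPE = (Test−Baseline)/(60−Baseline) × 100.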

male ICR-CD1 mice [2] = test: Formalin induced paw licking/lifting test; type: in vivo, mouse; settings: 2% formalin
male ICR-CD1 mice [3] = test: Tail-flick assay; type: in vivo, mouse; settings: for %MPE (group mean): 15 min
In short: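 Radiant-heat tail-flick in 8-week male ICR-CD1 mice (n = 6–15/group). Beam was calibrated to a 2–4 s baseline, tail tip placed 20–30 mm from the source, cut-off 10 s. Compound was given i.c.v. under isoflurane at 100 µg/mouse (also 75 µg/mouse), alone or with MERF (50 µg/mouse). […] Results are %MPE relative to pre-treatment baseline.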

male ICR-CD1 mice [4] = test: Acetic acid induced writhing test; type: in vivo, mouse; settings: for effect of naloxone on analgesia of systemic (i.p.) compound: naloxone 5 mg/kg s.c.
mouse ACE (mACE) [5] = molecular target: T1, mouse ACE (mACE) (Mus musculus, UniProt P09470); test: Fluorescence-based ACE enzymatic assay with Mca-[…]; type: biochemical
T1 sequence (P09470 35-1312): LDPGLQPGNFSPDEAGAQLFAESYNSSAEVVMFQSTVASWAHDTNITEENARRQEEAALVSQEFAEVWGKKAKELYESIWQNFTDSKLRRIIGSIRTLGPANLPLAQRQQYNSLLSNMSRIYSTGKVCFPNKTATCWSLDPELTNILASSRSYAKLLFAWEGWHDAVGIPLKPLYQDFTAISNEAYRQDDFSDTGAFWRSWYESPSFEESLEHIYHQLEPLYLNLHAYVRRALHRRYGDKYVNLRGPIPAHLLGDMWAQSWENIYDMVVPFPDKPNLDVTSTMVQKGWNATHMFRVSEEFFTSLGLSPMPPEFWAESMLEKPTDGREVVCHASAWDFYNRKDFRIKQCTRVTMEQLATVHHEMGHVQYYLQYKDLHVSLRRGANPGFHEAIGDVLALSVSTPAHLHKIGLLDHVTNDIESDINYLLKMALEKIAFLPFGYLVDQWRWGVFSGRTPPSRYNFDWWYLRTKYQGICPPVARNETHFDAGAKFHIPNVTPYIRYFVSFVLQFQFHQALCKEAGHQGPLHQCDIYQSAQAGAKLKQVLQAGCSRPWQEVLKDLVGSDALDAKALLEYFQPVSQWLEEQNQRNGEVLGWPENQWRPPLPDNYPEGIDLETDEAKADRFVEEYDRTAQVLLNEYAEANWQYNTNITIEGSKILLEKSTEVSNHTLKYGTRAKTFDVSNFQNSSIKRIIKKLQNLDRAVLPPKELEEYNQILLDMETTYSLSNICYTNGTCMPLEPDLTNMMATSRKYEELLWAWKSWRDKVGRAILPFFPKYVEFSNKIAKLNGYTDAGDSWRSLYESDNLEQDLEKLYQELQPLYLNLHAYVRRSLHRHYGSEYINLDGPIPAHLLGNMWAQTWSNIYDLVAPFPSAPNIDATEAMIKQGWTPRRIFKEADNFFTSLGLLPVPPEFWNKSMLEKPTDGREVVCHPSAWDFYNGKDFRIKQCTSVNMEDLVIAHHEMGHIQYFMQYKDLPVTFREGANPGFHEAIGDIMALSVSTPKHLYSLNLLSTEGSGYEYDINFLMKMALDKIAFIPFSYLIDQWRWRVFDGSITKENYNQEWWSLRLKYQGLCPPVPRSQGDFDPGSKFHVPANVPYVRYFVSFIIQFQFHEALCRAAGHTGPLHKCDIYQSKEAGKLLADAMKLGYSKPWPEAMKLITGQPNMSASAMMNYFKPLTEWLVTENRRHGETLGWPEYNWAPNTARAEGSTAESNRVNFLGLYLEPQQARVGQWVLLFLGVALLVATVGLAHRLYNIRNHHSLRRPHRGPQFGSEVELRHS

N-domain of mACE = molecular target: T2, N-domain of mACE (Mus musculus, UniProt P09470); test: ACE N-domain specific enzymatic assay with Abz-SDK; type: biochemical
T2 sequence (P09470 35-1312): T1 sequence (P09470 35-1312)

C-domain of mACE = molecular target: T3, C-domain of mACE (Mus musculus, UniProt P09470); test: ACE C-domain specific enzymatic assay with Abz-LFK; type: biochemical
T3 sequence (P09470 35-1312): T1 sequence (P09470 35-1312)

[6] = tested on: extracellular MERF, Met-enkephalin and Leu-enkephalin levels; type: cell-based, mouse; settings: thiorphan 10 μM, raloxifene 500 μM
mouse ACE (mACE) [7] = molecular target: T1, mouse ACE (mACE); test: Secondary LC-MS/MS ACE inhibition assay; type: biochemical
[8] = compound 100 μg/mouse + MERF i.c.v.
[9] = compound 100 μg/mouse i.c.v. alone
[10] = 100 µg/animal i.c.v. + naloxone 5 mg/kg s.c.
[11] = 100 µg/animal i.c.v., late phase
[12] = compound 100 μg/mouse + MERF 50 μg/mouse i.c.v.
[13] = 100 µg/animal i.c.v., 1% acetic acid i.p., 30 min

## C[C@H](CS)C(=O)N1CCC[C@H]1C(=O)O [Captopril, captopril]
Male ICR-CD1 mice [1]; [8]
  %MPE (group mean): 51.30%
Male ICR-CD1 mice [1]; [9]
  %MPE (group mean): 10.32%
Male ICR-CD1 mice [2]; [10]
  paw licking/lifting duration, Phase I: 73.5 s
  paw licking/lifting duration, Phase II: 16.25 s
Male ICR-CD1 mice [2]; 100 µg/animal i.c.v., 0–5 min
  paw licking/lifting duration, Phase I: 16.5 s
Male ICR-CD1 mice [2]; [11]
  paw licking/lifting duration, Phase II: 15 s
Male ICR-CD1 mice [3]; [12]
  %MPE (group mean): 68.31%
Male ICR-CD1 mice [3]; [9]
  %MPE (group mean): 21.68%
Male ICR-CD1 mice [4]; [13]
  writhings (group mean): 48
Male ICR-CD1 mice [4]; 50 mg/kg i.p., 1% acetic acid
  writhings (group mean): 57.66
Male ICR-CD1 mice [4]
  effect of naloxone on analgesia of systemic (i.p.) compound: reversed by systemic naloxone

## O=C(O)c1nn(Cc2ccc(Cl)cc2Cl)c2ccccc12 [Lonidamine, lonidamine]
Mouse ACE (mACE) [5]
  confirmation of HTS findings in dose-response studies: did not confirm the HTS findings

## C=CCN1CC[C@]23c4c5ccc(O)c4O[C@H]2C(=O)CC[C@@]3(O)[C@H]1C5 [Naloxone, naloxone]
Male ICR-CD1 mice [3]; 5 mg/kg s.c.
  analgesia of naloxone itself: unable to induce analgesia

## O=C(c1ccc(OCCN2CCCCC2)cc1)c1c(-c2ccc(O)cc2)sc2cc(O)ccc12 [Raloxifene, raloxifene]
Male ICR-CD1 mice [1]; [8]
  %MPE (group mean): 25.89%
Male ICR-CD1 mice [1]; [9]
  %MPE (group mean): 5.52%
Male ICR-CD1 mice [2]; [10]
  paw licking/lifting duration, Phase I: 69.75 s
  paw licking/lifting duration, Phase II: 9.25 s
Male ICR-CD1 mice [2]; 100 µg/animal i.c.v., 0–5 min
  paw licking/lifting duration, Phase I: 10 s
Male ICR-CD1 mice [2]; [11]
  paw licking/lifting duration, Phase II: 2 s
Mouse ACE (mACE) [5]
  IC50: 102 ± 13.2 µM
N-domain of mACE
  Ki: 180 µM
N-domain of mACE; read-out: IC50 N-domain, 40 µM Abz-SDK(Dnp)P-OH, 35 nM mACE
  IC50: 320 µM
Male ICR-CD1 mice [3]; [12]
  %MPE (group mean): 34.28%
Male ICR-CD1 mice [3]; [9]
  %MPE (group mean): 13.33%
Male ICR-CD1 mice [4]; 100 µg/animal i.c.v. + naloxone 5 mg/kg s.c., 1% acetic acid
  writhings (group mean): 78.75
Male ICR-CD1 mice [4]; [13]
  writhings (group mean): 51.8
Male ICR-CD1 mice [4]
  effect of naloxone on analgesia of systemic (i.p.) compound: naloxone failed to reverse the analgesic effect
C-domain of mACE
  IC50: 140 µM
  Ki: 30 µM

## Cl.O=C(O)C1CCCN(CCC=C(c2ccccc2)c2ccccc2)C1 (stereo not shown) [SKF 89976A hydrochloride]
Mouse ACE (mACE) [5]
  confirmation of HTS findings in dose-response studies: did not confirm the HTS findings

## O=C(O)CNC(=O)C(CS)Cc1ccccc1 (stereo not shown) [Thiorphan, thiorphan]
Male ICR-CD1 mice [1]; [8]
  %MPE (group mean): 36.48%
Male ICR-CD1 mice [1]; [9]
  %MPE (group mean): 13.83%
[6]
  effect on Met- and Leu-enkephalin levels: affected the levels of Met- and Leu-enkephalins
Mouse ACE (mACE) [7]
  IC50: 3.51 ± 0.37 µM
Mouse ACE (mACE) [5]
  IC50: 2.36 ± 0.42 µM
N-domain of mACE
  IC50: 1.3 ± 0.08 µM
  Ki: 0.71 ± 0.045 µM
Male ICR-CD1 mice [3]; [12]
  %MPE (group mean): 40.32%
Male ICR-CD1 mice [3]; [9]
  %MPE (group mean): 22.45%
C-domain of mACE
  IC50: 0.77 ± 0.046 µM
  Ki: 0.17 ± 0.01 µM
C-domain of mACE; N-domain versus C-domain
  C/N selectivity factor: 4.2

## Met-enkephalin-Arg-Phe [MERF]
Male ICR-CD1 mice [3]; MERF 50 μg/mouse i.c.v. alone
  %MPE (group mean): 6.27%
